# Experimental data from different studies.
# Target: Serine/threonine-protein kinase TAO2 (TAOK2, Homo sapiens, UniProt Q9UL54)
# Sequence (Q9UL54 1-1235, as in one of the studies): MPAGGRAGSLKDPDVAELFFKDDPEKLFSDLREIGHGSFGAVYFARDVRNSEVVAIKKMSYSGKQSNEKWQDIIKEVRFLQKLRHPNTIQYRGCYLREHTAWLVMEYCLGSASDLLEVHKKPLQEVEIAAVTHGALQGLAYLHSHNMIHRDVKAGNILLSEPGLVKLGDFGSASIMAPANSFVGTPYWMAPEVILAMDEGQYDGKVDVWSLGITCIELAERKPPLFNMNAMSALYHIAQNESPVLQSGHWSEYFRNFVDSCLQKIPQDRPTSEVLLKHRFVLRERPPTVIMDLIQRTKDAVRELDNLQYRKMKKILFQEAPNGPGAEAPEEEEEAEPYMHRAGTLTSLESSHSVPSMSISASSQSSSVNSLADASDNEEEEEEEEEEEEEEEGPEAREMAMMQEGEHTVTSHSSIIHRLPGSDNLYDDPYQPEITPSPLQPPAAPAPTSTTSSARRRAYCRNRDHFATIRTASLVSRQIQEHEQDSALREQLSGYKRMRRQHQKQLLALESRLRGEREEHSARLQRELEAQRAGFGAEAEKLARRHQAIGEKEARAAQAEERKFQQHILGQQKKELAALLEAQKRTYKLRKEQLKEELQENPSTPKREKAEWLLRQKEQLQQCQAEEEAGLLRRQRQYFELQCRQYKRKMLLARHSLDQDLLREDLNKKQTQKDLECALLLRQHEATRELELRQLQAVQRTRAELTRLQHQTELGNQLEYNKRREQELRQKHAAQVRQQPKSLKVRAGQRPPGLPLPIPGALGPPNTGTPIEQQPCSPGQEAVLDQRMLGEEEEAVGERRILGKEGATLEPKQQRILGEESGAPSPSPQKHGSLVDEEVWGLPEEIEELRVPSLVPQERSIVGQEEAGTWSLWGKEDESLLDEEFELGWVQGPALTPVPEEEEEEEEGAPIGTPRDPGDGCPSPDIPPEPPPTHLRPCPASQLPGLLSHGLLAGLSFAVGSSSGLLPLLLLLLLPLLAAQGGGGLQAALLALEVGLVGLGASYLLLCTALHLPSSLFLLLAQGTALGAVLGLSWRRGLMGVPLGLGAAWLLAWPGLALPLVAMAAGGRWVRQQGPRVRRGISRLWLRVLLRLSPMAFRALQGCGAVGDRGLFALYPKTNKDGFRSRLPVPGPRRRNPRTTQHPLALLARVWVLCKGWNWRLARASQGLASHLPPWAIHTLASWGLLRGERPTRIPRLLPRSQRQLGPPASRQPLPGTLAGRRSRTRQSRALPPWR
Compound,read-out,method,tested at,remaining binding
CNC(=O)[C@@H]1CC[C@@H](n2c(-c3ccc4cnccc4c3)nc3ccc(C(=O)NCc4cccc(C(N)=O)c4)cc32)C1,binding,competition with immobilised ligand,1 µM,98%
O=C(NCCCN1CCOCC1)c1ccc(Nc2nccc(-c3cc4ccccc4s3)n2)cc1,binding,competition with immobilised ligand,1 µM,80%
C[C@H]1CCN(c2nccc(-c3cnn4ncccc34)n2)C1,binding,,1 µM,70%
CCCCN(CCCC)C(=O)CN1C[C@H](c2cc(OC)c3c(c2)OCO3)[C@@H](C(=O)O)[C@@H]1CC(C)(C)CCC,cell-free assay,competition with immobilised ligand,1 µM,71.1%
O=C(NCCCN1CCOCC1)c1ccc(Nc2ncc(Cl)c(-c3ccc(Cl)s3)n2)cc1,binding,competition with immobilised ligand,1 µM,69%
CNCc1ccccc1-c1csc([C@H](C)Nc2nc(C)nc3cc(OC)c(OC)cc23)c1,cell-free assay,competition with immobilised ligand,1 µM,90%
CCN1CCN(Cc2ccc(C(=O)Nc3ccc(C)c(Oc4ccc5c(c4)CC(=O)N5)c3)cc2C(F)(F)F)CC1,binding,competition with immobilised ligand,1 µM,100%
c1cncc(-c2cccc(Nc3nccc(NC4CCCCC4)n3)c2)c1,binding,competition with immobilised ligand,10 µM,94%
COc1ccnn2ncc(-c3ccnc(N(C)C)n3)c12,binding,,1 µM,85%
COc1ncc2cc3ccccc3nc2c1C#N,cell-free assay,competition with immobilised ligand,5 µM,93%
CN(C)c1nccc(-c2cnn3ncccc23)n1,binding,,1 µM,85%
O=C(c1ccc(Nc2ncc(Cl)c(-c3ccc(Cl)s3)n2)cc1)N1CCC(N2CCCC2)CC1,binding,competition with immobilised ligand,1 µM,65%
O=C(O)[C@H]1[C@H](Cn2nnc3ccccc3c2=O)CC[C@@H]1C(=O)c1ccc(OCCC2CCOCC2)cc1,cell-free assay,competition with immobilised ligand,1 µM,100%
CN(C)c1ncc(F)c(-c2cnn3ncccc23)n1,binding,,1 µM,79%
Cc1nc(Cc2cccc(C(F)(F)F)c2)sc1-c1ccc(C(N)=O)nc1,cell-free assay,competition with immobilised ligand,1 µM,86%
CC1CCCN1c1nccc(-c2cnn3ncccc23)n1 (stereo not shown),binding,,1 µM,100%
CC(=O)Nc1c(C(C)=O)c(=O)n(C)c2nc(-c3ccc(Cl)cc3Cl)c(-c3ccc(Cl)cc3)cc12,cell-free assay,competition with immobilised ligand,1 µM,88%
N[C@H]1CCN(c2nccc(-c3cnn4ncccc34)n2)C1,binding,,1 µM,52%
CN(C)C(=O)Cn1cc(-c2nc([C@@](C)(c3ccc(-c4cnc(N)nc4)cc3)C3CC3)no2)cn1,cell-free assay,competition with immobilised ligand,1 µM,81%
O=C(Nc1c[nH]nc1C(=O)NC1CCNCC1)c1cc(F)cc(F)c1,binding,competition with immobilised ligand,1 µM,61%
Cc1nc(C2CCN(C(=O)c3ccc(OC(F)(F)F)cc3N)CC2)c2ncc(N3CCN(C)CC3)cc2n1,cell-free assay,competition with immobilised ligand,1 µM,100%
CN(c1nccc(-c2cnn3ncccc23)n1)C1CC1,binding,,1 µM,100%
